APJ agonist: agonists of human apelin receptor APJ, primary screen, CHO-K1 cells, PathHunter beta-arrestin, luminescence | P35414 | 0% DMSO wells, 100% apelin | activation, % at 20 µM | 0.11% of 330,000 active | AID 2520, 2010;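 active = activation more than six SD over the plate average, tested at 20 µM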;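 note: 0% = DMSO alone and 100% = apelin-13 at 10 nM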
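Test system: CHO-K1 APJ beta-arrestin complementation cell line. Amount: cell density 1000 per well. Controls: DMSO negative, 10 nM Apelin-13 positive. Signal: luminescent beta-gal fragment complementation, chemiluminescent substrate. Read-out basis: agonist-driven arrestin binding to APJ. Timing: compound stimulation 90 min at 25 °C, detection 60 min.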
EBI2 block: EBI2 receptor antagonists, beta-arrestin recruitment, primary screen, cell-based, luminescence, 7a,25-OHC stimulation, uHTS; 7a,25-OHC stimulated; G-protein coupled receptor 183 (Homo sapiens), P32249; 0.81% of 360,000 active; AID 651636, 2012; inhibition, % at 5 µM; in the data active = inhibition above about 38%;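 note: enzyme fragment complementation signal reports receptor beta-arrestin coupling in cells; 0% = agonist plus DMSO wells and 100% = wells without agonist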
Target sequence (P32249 whole entry, looked up, the tested form may be a part): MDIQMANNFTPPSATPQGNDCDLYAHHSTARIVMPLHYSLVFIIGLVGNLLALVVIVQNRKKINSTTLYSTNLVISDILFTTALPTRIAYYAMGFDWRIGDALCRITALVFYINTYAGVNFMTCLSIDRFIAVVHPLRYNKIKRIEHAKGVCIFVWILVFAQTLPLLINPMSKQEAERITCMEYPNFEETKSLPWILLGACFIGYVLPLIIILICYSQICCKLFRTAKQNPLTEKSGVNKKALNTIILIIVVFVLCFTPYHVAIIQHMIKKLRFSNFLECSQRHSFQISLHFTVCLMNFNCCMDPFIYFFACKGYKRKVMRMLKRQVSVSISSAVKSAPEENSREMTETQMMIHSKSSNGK
APJ antag: antagonists of human apelin receptor APJ, primary screen, CHO-K1 cells, beta-arrestin complementation, luminescence; P35414; inhibition, % at 20 µM; 0.32% of 330,000 active; AID 2521, 2010;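 active = inhibition above about 40% at 20 µM, limit read from the data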;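 note: cells challenged with 10 nM apelin-13 agonist together with compound; plate controls were apelin-13 plus DMSO wells for no effect and DMSO wells lacking apelin-13 for full effect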
CXCR6 block: CXCR6 receptor inhibitors, primary screen, cell-based, beta-arrestin, luminescence, CHO-K1 PathHunter, 1536-well; 0.36% of 360,000 active; AID 602244, 2012; inhibition, % at 20 µM; in the data active = inhibition above about 34%, passing the limit was not always enough;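 note: antagonist mode with CXCL16 agonist at 10 nM final; 0% = 10 nM CXCL16 with DMSO and 100% = unstimulated wells without agonist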
CCR6 antag: CCR6 receptor antagonists, primary screen, cell-based, CHO-K1, luminescence, beta-arrestin, uHTS; C-C chemokine receptor type 6 (Homo sapiens), P51684; inhibition, % at 20 µM; CHO-K1 CCR6 PathHunter beta-arrestin, CCL20-stimulated; AID 493098, 2011; 0.49% of 340,000 active;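 active = compounds whose inhibition of the agonist-driven luminescence signal at 20 µM reaches about 50%, limit read from the data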;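 note: cells stimulated with CCL20 at 14 nM final; plate controls were DMSO with CCL20 for no effect and DMSO without agonist for full effect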
APJ antag conf: APJ antagonists blocking beta-arrestin recruitment, confirmation, cell-based, luminescence, single concentration, uHTS hits. shares compounds with APJ antag. antagonist mode. inhibition, % at 20 µM. 66% of 950 active; in the data active = inhibition above about 50%
CXCR6 antag conf: CXCR6 receptor antagonists, confirmation, cell-based, single concentration, beta-arrestin, luminescence. 65% of 700 active. AID 602409, 2012. shares compounds with CXCR6 block. CHO-K1 CXCR6 PathHunter beta-arrestin. inhibition, % at 20 µM;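 active = mean inhibition over four retests above 40%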;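 note: receptor stimulated with 10 nM CXCL16 agonist; beta-galactosidase fragment complementation upon beta-arrestin recruitment to receptor; plate controls were CXCL16 plus DMSO for no effect and DMSO without CXCL16 for full effect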
Numbers without * were called inactive. Sampled rows, rich in hits. Any-hit rate of the full collection: about 1.5%.

What do the screens show for `CC(=O)N1c2ccc(S(=O)(=O)NCC3CCC(C(=O)N4CCC(C)CC4)CC3)cc2CC1C` (stereo unspecified)?
APJ agonist: 4; EBI2 block: -2; APJ antag: 2; CXCR6 block: -4; CCR6 antag: 13

What do the screens show for `CC1(C)C[C@H](O)[C@]2(CO)CC[C@]3(C)C(=CCC4[C@@]5(C)CC[C@H](O)C(C)(C)C5CC[C@]43C)[C@@H]2C1` (stereo partly specified)?
APJ agonist: -1; EBI2 block: -21; APJ antag: -12; CXCR6 block: 1; CCR6 antag: -5

How did Cc1ccc(/C=N/NC(=S)N2CCOCC2)cc1 do in these assays?
APJ agonist: -6; EBI2 block: -4; APJ antag: 51*; CXCR6 block: 50*; CCR6 antag: 76*; APJ antag conf: 65*; CXCR6 antag conf: 74*

Results for O=C(O)Cn1c(=O)n(Cc2ccccc2)c2ccccc21 ?
APJ agonist: -3; EBI2 block: -3; APJ antag: 10; CXCR6 block: 3; CCR6 antag: 4

Results for Cc1ccc(/C=C/c2nnc(-c3cccc(C)c3)o2)cc1 ?
APJ agonist: 4; EBI2 block: 2; APJ antag: -11; CXCR6 block: -3; CCR6 antag: 23

How did COc1ccc(NC(=S)NC(=O)/C=C/c2ccccc2)cc1 do in these assays?
APJ agonist: 7; EBI2 block: -11; APJ antag: -32; CXCR6 block: -8; CCR6 antag: -14

Results for C[n+]1ccc(/C=N/Nc2nc(Cl)c(C#N)c(Cl)c2Cl)cc1 ?
APJ agonist: -6; EBI2 block: 0; APJ antag: 37; CXCR6 block: 42*; CCR6 antag: 56*; CXCR6 antag conf: 52*

What do the screens show for `FC(F)Oc1ccccc1/C=N/n1cnc2ccccc21`?
APJ agonist: -4; EBI2 block: -1; APJ antag: -3; CXCR6 block: 50*; CCR6 antag: 0; CXCR6 antag conf: 8

How did CCC[n+]1c(C)sc2c3c(ccc21)CCCC3 do in these assays?
APJ agonist: -1; EBI2 block: 1; APJ antag: 28; CXCR6 block: 42*; CCR6 antag: 25; CXCR6 antag conf: 2

Results for Cn1cc(SCC(=O)Nc2ccc3c(c2)OCO3)c2ccccc21 ?
APJ agonist: -1; EBI2 block: 0; APJ antag: 17; CXCR6 block: -4; CCR6 antag: 13

How did O=C(NC1CC1)C1CCN(S(=O)(=O)c2cc([N+](=O)[O-])ccc2Cl)CC1 do in these assays?
APJ agonist: 1; EBI2 block: -4; APJ antag: -17; CXCR6 block: -4; CCR6 antag: 10

How did Cc1ccccc1NC(=S)NNc1ncc(C(F)(F)F)cc1Cl do in these assays?
APJ agonist: -8; EBI2 block: 17; APJ antag: 45*; CXCR6 block: 45*; CCR6 antag: 70*; APJ antag conf: 70*; CXCR6 antag conf: 53*

What do the screens show for `CC1(C(=O)Nc2cccc3c2CCCC3)CCN1C(=O)Cc1ccccc1Cl` (stereo unspecified)?
EBI2 block: 3; CXCR6 block: 2

How did Cc1ccc(S(=O)(=O)NCC(=O)OCC(=O)c2ccc(S(=O)(=O)N3CCCCC3)cc2)cc1C do in these assays?
EBI2 block: 15; CXCR6 block: 56*; CCR6 antag: 72*; CXCR6 antag conf: 33

How did O=C(O)c1ccc(NC2=C/C(=N/S(=O)(=O)c3cccs3)c3ccccc3C2=O)cc1 do in these assays?
EBI2 block: -28; CXCR6 block: 14

What do the screens show for `CCC1CCCCN1S(=O)(=O)c1ccc(NC(=O)c2nc(S(C)(=O)=O)ncc2Cl)cc1` (stereo unspecified)?
APJ agonist: -7; EBI2 block: 11; APJ antag: 60*; CXCR6 block: 88*; CCR6 antag: 98*; APJ antag conf: 92*; CXCR6 antag conf: 82*

How did COc1ccccc1CNC(=O)CCc1nnc2ccc(NCCCN3CCCC3=O)nn12 do in these assays?
APJ agonist: 6; EBI2 block: -2; APJ antag: 11; CXCR6 block: 9; CCR6 antag: -2

What do the screens show for `COc1cc(C2C(C#N)=C(N)Oc3n[nH]c(-c4cccs4)c32)cc(OC)c1O` (stereo unspecified)?
APJ agonist: -4; EBI2 block: -4; APJ antag: 47*; CXCR6 block: 49*; CCR6 antag: 59*; APJ antag conf: 47; CXCR6 antag conf: 51*

How did CCOC(=O)c1ccc(NC(=O)c2nc(S(=O)(=O)Cc3ccccc3)ncc2Cl)cc1 do in these assays?
APJ agonist: -3; EBI2 block: 42*; APJ antag: 34; CXCR6 block: 70*; CCR6 antag: 89*; CXCR6 antag conf: 73*

Results for O=C1NC[C@H](CCCCN2C[C@H](Cc3ccccc3)N(CCc3ccc(O)cc3)C(=O)C2=O)N(CCc2ccccc2)C1=O ?
EBI2 block: -2; CXCR6 block: 0

Results for COC(=O)N/N=C/c1cn(Cc2c(Cl)cccc2Cl)c2ccccc12 ?
APJ agonist: 0; EBI2 block: 0; APJ antag: -8; CXCR6 block: 1; CCR6 antag: 15

Results for O=C(Nc1nnc(SCc2ccc(F)cc2)s1)c1ccccn1 ?
APJ agonist: -12; EBI2 block: 67*; APJ antag: 78*; CXCR6 block: 44*; CCR6 antag: 70*; APJ antag conf: 46; CXCR6 antag conf: 50*

How did Cc1nn2c(NCc3ccccn3)cc(C(C)C)nc2c1-c1ccccc1 do in these assays?
APJ agonist: -4; EBI2 block: -16; APJ antag: 7; CXCR6 block: 49*; CCR6 antag: 52*; CXCR6 antag conf: 9

Assay outcomes: PubChem BioAssay, Sanford-Burnham Center for Chemical Genomics
